The values that follow come from ChEMBL document CHEMBL5712078, “BRD9 Inhibition, Alone or in Combination with Cytostatic Compounds as a Therapeutic Approach in Rhabdoid Tumors” (Int J Mol Sci, 2017).

The subject of assay [1] is CHLA-266. The assay is described as follows: Anti-proliferative activity against human CHLA-266 cells assessed as cell viability incubated for 144 hrs by MTT assay. The class given is functional, cell-based. The settings on record: CHLA-266, 144 h. Put shortly: (§1)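 MTT proliferation assay. Cells were seeded at 3000 (BT16, KD, G401) or 5000 (BT12, Chla266) cells per well and drug was added after 24 h, final 0.001–100 µM. Read at 72 or 144 h; 144 h wells got fresh medium and drug on day 3. MTT for 3 h, formazan dissolved in isopropanol/0.04 N HCl, absorbance at 570/630 nm. Technical triplicates, ≥3 independent runs, IC50 derived.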
On the technique in general: Formazan colour is commonly taken as a measure of viable cells.

Assay [2] deals with CHLA-266. The assay is described as follows: Anti-proliferative activity against human CHLA-266 cells assessed as cell viability incubated for 72 hrs by MTT assay. It is filed as functional, cell-based. The settings on record: CHLA-266, 72 h. Put shortly: as §1
For assay [3], the system named is BT-12. Kind of assay: Anti-proliferative activity against human BT-12 cells assessed as cell viability incubated for 72 hrs by MTT assay. The class given is functional, cell-based. The following applies: BT-12, 72 h. Put shortly:
as §1

Assay [4] in a line: Anti-proliferative activity against human KD cells assessed as cell viability incubated for 72 hrs by MTT assay. The class given is functional, cell-based. Put shortly: as §1
The nature of assay [5]: Anti-proliferative activity against human KD cells assessed as cell viability incubated for 144 hrs by MTT assay. The class given is functional, cell-based. Put shortly:
as §1

Assay [6] concerns G-401. Kind of assay: Induction of cell cycle arrest in human G-401 cells assessed as accumulation of cells at G1 phase at 20 uM incubated for 72 hrs by flow cytometry analysis (reference value: 51.7+/-2%). It is filed as functional. Put shortly:
(§2)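 72 h DAPI flow-cytometry cell-cycle assay. Chla266 in IMDM/20% FBS seeded at 30,000 cells/mL; G401 in DMEM/10% FBS at 10,000 cells/mL; 1 mL/well, 37 °C, 5% CO2. Next day the medium was replaced with inhibitor at final 0, 5, 10 or 20 µM. Cells were harvested, PBS-washed, and the G1 percentage was read. n ≥ 3, mean ± SD, one-way ANOVA vs control.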
In general terms: In flow cytometry, cells or beads pass a laser one at a time.

In assay [7] the test system is CHLA-266. The assay is described as follows: Induction of cell cycle arrest in human CHLA-266 cells assessed as accumulation of cells at G1 phase at 5 uM incubated for 72 hrs by flow cytometry analysis (reference value: 74.2+/-3.6%). The class given is functional. Put shortly: (§3)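 Cell cycle. Seeding and 72 h treatment as for the apoptosis assay, with I-BRD9 or BI-9564 at 0, 5, 10 or 20 µM final. A 100 µL cell suspension was stained with DAPI and read by flow cytometry. Percentage of cells in G1, n ≥3, mean ± SD, one-way ANOVA versus control.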

Assay [8] concerns CHLA-266. Kind of assay: Induction of cell cycle arrest in human CHLA-266 cells assessed as accumulation of cells at G1 phase at 10 uM incubated for 72 hrs by flow cytometry analysis (reference value: 74.2+/-3.6%). The class given is functional. Put shortly: as §3
Assay [9] deals with G-401. Kind of assay: Induction of cell cycle arrest in human G-401 cells assessed as accumulation of cells at G1 phase at 5 uM incubated for 72 hrs by flow cytometry analysis (reference value: 46.7+/-1.9%). The class given is functional. Put shortly: as §2
Assay [10] has as its system G-401. The assay is described as follows: Induction of cell cycle arrest in human G-401 cells assessed as accumulation of cells at G1 phase at 20 uM incubated for 72 hrs by flow cytometry analysis (reference value: 46.7+/-1.9 %). The class given is functional. Put shortly: as §2
In assay [11] the test system is G-401. The assay is described as follows: Induction of apoptosis in human G-401 cells assessed as necrotic cells at 5 uM incubated for 72 hrs by flow cytometry analysis (Rvb= 5.7+/-1.9 %). The class given is functional. Put shortly:
(§4)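 Annexin V/PI flow assay. G401 at 10,000 cells/mL and BT12 or Chla266 at 30,000 cells/mL were seeded in 12-well plates. Next day medium was replaced with medium holding I-BRD9 or BI-9564 at 0, 5, 10 or 20 µM final for 72 h. Cells were washed in PBS, stained with FITC-Annexin V and propidium iodide for 15 min in the dark at room temperature, then read by flow cytometry. Percentage of dead cells, n ≥3, mean ± SD, one-way ANOVA versus control.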

Assay [12] concerns G-401. The assay is described as follows: Induction of apoptosis in human G-401 cells assessed as necrotic cells at 10 uM incubated for 72 hrs by flow cytometry analysis (Rvb= 5.7+/-1.9 %). The class given is functional. Put shortly:
as §4

The subject of assay [13] is BT-12. The assay is described as follows: Anti-proliferative activity against human BT-12 cells assessed as inhibition cell growth incubated for 72 hrs in presence of carboplatin by MTT-based Chou-Talalay method. The settings on record: BT-12, 72 h. The class given is functional. Put shortly:
(§5)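 Combination MTT assay. I-BRD9 and carboplatin, doxorubicin or vincristine were given together at a fixed 10:1 ratio, with cytostatics 0.0001–10 µM final, added 24 h after seeding. MTT read-out at 570/630 nm after 3 h formazan solubilisation. Combination index from the Chou–Talalay median-effect method: CI <1 synergism, CI >1 antagonism. n ≥3.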

Assay [14] has as its system BT-12. The assay is described as follows: Anti-proliferative activity against human BT-12 cells assessed as inhibition cell growth incubated for 72 hrs in presence of doxorubicin by MTT-based Chou-Talalay method. The class given is functional. The following applies: BT-12, 72 h. Put shortly:
as §5

The subject of assay [15] is BT-12. Kind of assay: Anti-proliferative activity against human BT-12 cells assessed as inhibition cell growth incubated for 72 hrs in presence of vincristine by MTT-based Chou-Talalay method. It is filed as functional. The following applies: BT-12, 72 h. Put shortly: as §5
Assay [16] has as its system BT-12. Kind of assay: Synergistic cytotoxicity against human BT-12 cells assessed as combination index incubated for 72 hrs in presence of carboplatin by MTT-based Chou-Talalay method. It is filed as functional. Put shortly:
(§6)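 MTT combination assay. BT12 in IMDM/20% FBS at 5000 cells/well; G401 in DMEM/10% FBS. Drugs added 24 h after seeding, with I-BRD9 and cytostatic at a fixed 10:1 ratio (final ranges 0.001–100 µM and 0.0001–10 µM). After 72 h: MTT for 3 h, dissolved in isopropanol/0.04 N HCl, read at 570/630 nm. Technical triplicates, ≥3 independent runs; combination index by Chou–Talalay median-effect analysis.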

The subject of assay [17] is BT-12. The assay is described as follows: Synergistic cytotoxicity against human BT-12 cells assessed as combination index incubated for 72 hrs in presence of doxorubicin by MTT-based Chou-Talalay method. It is filed as functional. Put shortly: as §6
The test system of assay [18] is G-401. The assay is described as follows: Anti-proliferative activity against human G-401 cells assessed as inhibition cell growth incubated for 72 hrs in presence of vincristine by MTT-based Chou-Talalay method. The settings on record: G-401, 72 h. The class given is functional. Put shortly:
as §5

For assay [19], the system named is G-401. The assay is described as follows: Synergistic cytotoxicity against human G-401 cells assessed as combination index incubated for 72 hrs in presence of vincristine by MTT-based Chou-Talalay method. It is filed as functional. Put shortly:
as §6

In assay [20] the test system is CHLA-266. The assay is described as follows: Induction of cell cycle arrest in human CHLA-266 cells assessed as accumulation of cells at G1 phase incubated for 72 hrs by flow cytometry analysis. The class given is functional, cell-based. The following applies: dose 5-20 µM. Put shortly: as §2
In assay [21] the test system is BT-12. Kind of assay: Induction of apoptosis in human BT-12 cells assessed as necrotic cells incubated for 72 hrs by flow cytometry analysis. It is filed as functional, cell-based. The following applies: dose 5-20 µM. Put shortly:
as §4

Assay [22] concerns CHLA-266. Kind of assay: Induction of apoptosis in human CHLA-266 cells assessed as necrotic cells at 5 uM incubated for 72 hrs by flow cytometry analysis (Rvb= 5.0+/-0.3 %).

What is called IC50 is the concentration that gives 50% inhibition. Take `CCn1cc(-c2cccc(C(F)(F)F)c2)c2sc(C(=N)NC3CCS(=O)(=O)CC3)cc2c1=O`: the IC50 came to 24.7 µM with CHLA-266 [1]; 13.3 µM in the assay on CHLA-266 [2]; 21.2 µM in the assay on BT-12 [3]; 8.1 µM in assay [4]; 7.1 µM in [5]; 40.9 µM with BT-12 [13]. The IC50 with BT-12 [14] was 0.94 µM; in the assay on BT-12 [15], 16.7 µM; with G-401 [18], 0.008 µM. Besides, the Activity stood at 65.5% in the assay with G-401 [6]; 79.5% in the assay with CHLA-266 [7]; 82.7% with CHLA-266 [8]; 53% in the assay with G-401 [9]; 78.1% in the assay with G-401 [10]; 7.7% in the assay with G-401 [11]. The Activity with G-401 [12] is 18.8%; in the assay with CHLA-266 [20], “Dose-Dependent Effect”; in the assay with BT-12 [21], “Dose-Dependent Effect”; with CHLA-266 [22] it was 7.7%. The CI turned out to be 1.01 in the assay on BT-12 [16], 0.42 with BT-12 [17] and 9 in the assay with G-401 [19].
